pIC50: −log10 of the molar value. Active and inactive are the calls of the source.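 The calls were made as follows: active = IC50 of 1 µM or lower against any of the four PAD enzymes tested; inactive = the rest.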
Assays:
Assay in all cases: PAD1-4 enzyme inhibition potency, late-stage follow-up, selectivity assay for PAD4 inhibitor project, biochemical, colorimetric, BAEE substrate, recombinant PAD1-4 (AID 588438)
[1] = target: Protein-arginine deiminase type-2 (Homo sapiens) (UniProt Q9Y2J8); details: recombinant PAD1-4, BAEE citrulline colorimetric absorbance; PAD2
Procedure, shortened: (§1)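 Assay system: recombinant PAD1–4 enzymes / Medium: pH 7.6 Tris buffer with calcium / Incubation: Enzyme–inhibitor preincubation 15 min, then substrate reaction 15 min, 37 °C / Signal: citrulline color absorbance at 540 nm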

[2] = target: Protein-arginine deiminase type-1 (Homo sapiens) (UniProt Q9ULC6); details: recombinant PAD1-4, BAEE citrulline colorimetric absorbance; PAD1
Procedure, shortened: as §1

[3] = target: Protein-arginine deiminase type-4 (Homo sapiens) (UniProt Q9UM07); details: recombinant PAD1-4, BAEE citrulline colorimetric absorbance; PAD4
Procedure, shortened: as §1

[4] = target: Protein-arginine deiminase type-3 (Homo sapiens) (UniProt Q9ULW8); details: recombinant PAD1-4, BAEE citrulline colorimetric absorbance; PAD3
Procedure, shortened: as §1

Chain of Protein-arginine deiminase type-1 (Homo sapiens) (Q9ULC6 whole entry, looked up): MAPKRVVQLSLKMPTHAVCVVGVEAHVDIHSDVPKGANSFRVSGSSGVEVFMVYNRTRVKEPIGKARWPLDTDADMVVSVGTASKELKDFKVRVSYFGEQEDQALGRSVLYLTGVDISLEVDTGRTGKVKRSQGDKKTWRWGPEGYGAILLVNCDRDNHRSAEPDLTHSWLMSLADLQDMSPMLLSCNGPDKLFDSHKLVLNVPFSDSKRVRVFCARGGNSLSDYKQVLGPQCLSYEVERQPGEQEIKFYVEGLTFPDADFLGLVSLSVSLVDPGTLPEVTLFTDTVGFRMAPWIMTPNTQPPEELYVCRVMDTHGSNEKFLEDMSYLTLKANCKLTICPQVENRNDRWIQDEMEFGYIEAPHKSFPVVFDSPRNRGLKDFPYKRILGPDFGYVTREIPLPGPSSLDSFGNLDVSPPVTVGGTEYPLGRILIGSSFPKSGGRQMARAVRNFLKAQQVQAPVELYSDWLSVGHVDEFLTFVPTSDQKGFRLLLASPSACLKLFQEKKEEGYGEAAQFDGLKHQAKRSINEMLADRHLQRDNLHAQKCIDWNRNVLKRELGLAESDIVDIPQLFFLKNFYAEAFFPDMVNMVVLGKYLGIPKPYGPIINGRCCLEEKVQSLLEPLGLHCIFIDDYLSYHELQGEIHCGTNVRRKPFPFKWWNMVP
Chain of Protein-arginine deiminase type-2 (Homo sapiens) (Q9Y2J8 whole entry, looked up): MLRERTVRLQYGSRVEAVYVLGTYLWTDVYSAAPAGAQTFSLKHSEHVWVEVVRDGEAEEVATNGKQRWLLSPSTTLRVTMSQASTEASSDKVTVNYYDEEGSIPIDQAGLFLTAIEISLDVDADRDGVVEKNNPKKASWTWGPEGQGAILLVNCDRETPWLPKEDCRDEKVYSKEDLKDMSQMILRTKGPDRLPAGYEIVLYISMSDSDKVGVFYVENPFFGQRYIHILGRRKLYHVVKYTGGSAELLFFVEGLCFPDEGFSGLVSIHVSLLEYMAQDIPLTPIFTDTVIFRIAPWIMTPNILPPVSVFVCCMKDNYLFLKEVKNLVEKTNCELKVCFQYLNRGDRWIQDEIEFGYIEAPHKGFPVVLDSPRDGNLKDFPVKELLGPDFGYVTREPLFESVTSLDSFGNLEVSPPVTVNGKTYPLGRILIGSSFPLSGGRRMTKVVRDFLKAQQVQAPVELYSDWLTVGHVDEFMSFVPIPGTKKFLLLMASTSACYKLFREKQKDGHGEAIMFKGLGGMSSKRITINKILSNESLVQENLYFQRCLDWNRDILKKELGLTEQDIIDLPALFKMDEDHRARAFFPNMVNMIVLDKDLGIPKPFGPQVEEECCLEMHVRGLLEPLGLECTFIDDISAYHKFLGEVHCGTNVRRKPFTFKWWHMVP
Chain of Protein-arginine deiminase type-3 (Homo sapiens) (Q9ULW8 whole entry, looked up): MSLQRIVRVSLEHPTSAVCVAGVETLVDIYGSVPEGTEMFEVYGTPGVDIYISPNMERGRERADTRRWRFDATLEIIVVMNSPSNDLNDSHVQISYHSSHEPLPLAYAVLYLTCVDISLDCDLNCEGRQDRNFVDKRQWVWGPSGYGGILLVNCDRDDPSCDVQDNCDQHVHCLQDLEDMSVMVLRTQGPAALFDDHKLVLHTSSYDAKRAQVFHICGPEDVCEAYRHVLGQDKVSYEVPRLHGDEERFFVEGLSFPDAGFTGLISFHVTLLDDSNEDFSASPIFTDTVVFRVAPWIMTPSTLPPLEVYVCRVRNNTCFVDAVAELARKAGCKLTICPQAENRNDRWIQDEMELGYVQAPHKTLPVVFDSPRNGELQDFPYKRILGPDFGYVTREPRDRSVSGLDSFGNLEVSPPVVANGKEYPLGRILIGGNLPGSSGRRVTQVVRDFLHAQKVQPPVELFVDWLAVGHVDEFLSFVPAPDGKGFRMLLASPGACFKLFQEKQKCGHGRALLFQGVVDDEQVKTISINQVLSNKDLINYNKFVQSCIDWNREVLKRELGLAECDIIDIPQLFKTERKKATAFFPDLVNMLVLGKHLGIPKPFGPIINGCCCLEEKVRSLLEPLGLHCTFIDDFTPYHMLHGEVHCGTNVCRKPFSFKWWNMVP
Chain of Protein-arginine deiminase type-4 (Homo sapiens) (Q9UM07 whole entry, looked up): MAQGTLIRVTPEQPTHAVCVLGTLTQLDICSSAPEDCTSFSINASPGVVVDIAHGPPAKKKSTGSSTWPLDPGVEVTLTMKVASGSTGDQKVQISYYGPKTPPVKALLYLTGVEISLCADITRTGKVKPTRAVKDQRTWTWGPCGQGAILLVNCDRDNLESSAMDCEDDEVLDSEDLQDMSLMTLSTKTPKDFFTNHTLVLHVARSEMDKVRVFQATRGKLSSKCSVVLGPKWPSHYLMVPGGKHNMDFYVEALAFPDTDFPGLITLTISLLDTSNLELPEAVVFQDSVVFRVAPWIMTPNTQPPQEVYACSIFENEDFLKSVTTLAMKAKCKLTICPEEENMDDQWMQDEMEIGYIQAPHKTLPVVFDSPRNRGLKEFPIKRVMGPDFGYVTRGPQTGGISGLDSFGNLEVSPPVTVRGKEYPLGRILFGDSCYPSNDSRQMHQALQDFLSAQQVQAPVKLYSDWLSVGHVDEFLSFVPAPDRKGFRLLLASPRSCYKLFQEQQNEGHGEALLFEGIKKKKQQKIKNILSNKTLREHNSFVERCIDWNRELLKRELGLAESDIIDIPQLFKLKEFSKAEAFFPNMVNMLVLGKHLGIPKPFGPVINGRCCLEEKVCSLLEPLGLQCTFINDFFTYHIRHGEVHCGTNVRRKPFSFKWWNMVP

pIC50 [1]: 6.38
IC50 [2]: inactive
pIC50 [3]: 6.06
pIC50 [4]: 6.48
SMILES: COC(=O)c1cccc(-c2ccc3c(n2)C(=O)C(N)=CC3=O)n1
